Holding throughout (type): functional
Test [1] deals with Pseudoperonospora cubensis. Briefly: Antifungal activity against Pseudoperonospora cubensis assessed as fungicidal activity at 200 mg/L (beneficial crop - cucumber). An outline of the steps: (§1)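 In vivo preventive test on cucumber as host plant.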
Another test concerns Podosphaera fuliginea. Briefly: Antifungal activity against Podosphaera fuliginea assessed as fungicidal activity at 200 mg/L (beneficial crop - cucumber). The gist of the method:
as §1

A further test has as its system Botrytis cinerea. Briefly: Antifungal activity against Botryotinia fuckeliana assessed as fungicidal activity at 200 mg/L (beneficial crop - cucumber). The gist of the method:
as §1

The test system of a further test is Rhizoctonia solani. Briefly: Antifungal activity against Rhizoctonia solani assessed as fungicidal activity at 200 mg/L (beneficial crop - cucumber). The gist of the method: as §1

The values that follow come from ChEMBL document CHEMBL3045438, “Synthesis and fungicidal evaluation of novel chalcone-based strobilurin analogues” (2007).

`CO/C=C(/C(=O)OC)c1ccccc1COc1ccc(C(=O)/C=C/c2ccc(OC)cc2)cc1`: the inhibition at 200 µg/mL in test [1] came out at 62%; with Podosphaera fuliginea, 0%; in the test on Botrytis cinerea, 0%; in the test on Rhizoctonia solani, 0%.
Regarding `CO/C=C(/C(=O)OC)c1ccccc1COc1ccc(C(=O)/C=C/c2cccc(F)c2)cc1`, the inhibition at 200 µg/mL turned out to be 97% in test [1], 0% with Podosphaera fuliginea, 0% with Botrytis cinerea and 0% with Rhizoctonia solani.
For `CO/C=C(/C(=O)OC)c1ccccc1COc1cccc(C(=O)/C=C/c2ccc(C(C)(C)C)cc2)c1`, the inhibition at 200 µg/mL in test [1] is 28%; with Podosphaera fuliginea, 78%; in the test with Botrytis cinerea it was 0%; in the test with Rhizoctonia solani, 0%.
Turning to `CO/C=C(/C(=O)OC)c1ccccc1COc1cccc(C(=O)/C=C/c2ccccc2F)c1`, the inhibition at 200 µg/mL in test [1] worked out at 0%; in the test on Podosphaera fuliginea, 0%; with Botrytis cinerea it was 0%; in the test on Rhizoctonia solani, 38%.
For the compound `CO/C=C(/C(=O)OC)c1ccccc1COc1cccc(C(=O)/C=C/c2ccc(OC)cc2)c1`, the inhibition at 200 µg/mL stood at 95% in test [1], 0% with Podosphaera fuliginea, 0% with Botrytis cinerea and 0% in the test on Rhizoctonia solani.
For the compound `CO/C=C(/C(=O)OC)c1ccccc1COc1cccc(C(=O)/C=C/c2ccccc2)c1`, the inhibition at 200 µg/mL in test [1] came out at 96%; in the test on Podosphaera fuliginea, 0%; in the test on Botrytis cinerea, 0%; in the test on Rhizoctonia solani, 0%.
Regarding `CO/C=C(/C(=O)OC)c1ccccc1COc1ccc(C(=O)/C=C/c2ccc(C)cc2)cc1`, the inhibition at 200 µg/mL came to 75% in test [1], 0% with Podosphaera fuliginea, 0% in the test with Botrytis cinerea and 38% in the test with Rhizoctonia solani.
As to `CO/C=C(/C(=O)OC)c1ccccc1COc1ccccc1C(=O)/C=C/c1ccc(Br)cc1`, the inhibition at 200 µg/mL (in test [1]; with Podosphaera fuliginea; in the test on Botrytis cinerea; in the test on Rhizoctonia solani) was 0% in each case.
Turning to `CO/C=C(/C(=O)OC)c1ccccc1COc1ccc(C(=O)/C=C/c2cccs2)cc1`, the inhibition at 200 µg/mL (in test [1]; in the test with Podosphaera fuliginea; in the test with Botrytis cinerea; in the test on Rhizoctonia solani) was 0% each time.
On to `CO/C=C(/C(=O)OC)c1ccccc1COc1cccc(C(=O)/C=C/c2cccc(C)c2)c1`, for which the inhibition at 200 µg/mL in test [1] was determined as 81%; in the test with Podosphaera fuliginea, 0%; in the test with Botrytis cinerea, 0%; in the test on Rhizoctonia solani it was 0%.
Consider `CO/C=C(/C(=O)OC)c1ccccc1COc1ccccc1C(=O)/C=C/c1cccc(Cl)c1`, for which the inhibition at 200 µg/mL worked out at 39% in test [1], 0% in the test on Podosphaera fuliginea, 0% in the test on Botrytis cinerea and 0% in the test with Rhizoctonia solani.
`CCOc1ccc(/C=C/C(=O)c2ccc(OCc3ccccc3/C(=C\OC)C(=O)OC)cc2)cc1`: the inhibition at 200 µg/mL in test [1] is 59%; with Podosphaera fuliginea, 0%; in the test with Botrytis cinerea it was 0%; with Rhizoctonia solani it was 0%.
For the compound `CCc1ccc(/C=C/C(=O)c2ccc(OCc3ccccc3/C(=C\OC)C(=O)OC)cc2)cc1`, the inhibition at 200 µg/mL in test [1] worked out at 15%; with Podosphaera fuliginea, 56%; with Botrytis cinerea it was 0%; in the test on Rhizoctonia solani, 69%.
Take `CO/C=C(/C(=O)OC)c1ccccc1COc1ccc(Cl)cc1C(=O)/C=C/c1ccc(OC)cc1`: the inhibition at 200 µg/mL (in test [1]; in the test with Podosphaera fuliginea; in the test with Botrytis cinerea; with Rhizoctonia solani) was 0% in each case.
On to `CO/C=C(/C(=O)OC)c1ccccc1COc1ccccc1C(=O)/C=C/c1cccc(Br)c1`, for which the inhibition at 200 µg/mL in test [1] turned out to be 78%; in the test with Podosphaera fuliginea, 0%; with Botrytis cinerea, 0%; with Rhizoctonia solani it was 0%.
Consider `CO/C=C(/C(=O)OC)c1ccccc1COc1ccc(C(=O)/C=C/c2cccc(C)c2)cc1`, for which the inhibition at 200 µg/mL in test [1] stood at 47%; with Podosphaera fuliginea, 0%; in the test on Botrytis cinerea, 0%; in the test with Rhizoctonia solani it was 0%.
Turning to `CO/C=C(/C(=O)OC)c1ccccc1COc1cccc(C(=O)/C=C/c2ccco2)c1`, the inhibition at 200 µg/mL in test [1] amounted to 0%; with Podosphaera fuliginea, 0%; with Botrytis cinerea, 16%; in the test on Rhizoctonia solani, 0%.
For the compound `CO/C=C(/C(=O)OC)c1ccccc1COc1cccc(C(=O)/C=C/c2ccc(Cl)cc2Cl)c1`, the inhibition at 200 µg/mL was 54% in test [1], 0% in the test on Podosphaera fuliginea, 0% with Botrytis cinerea and 30% in the test with Rhizoctonia solani.
On to `CO/C=C(/C(=O)OC)c1ccccc1COc1ccc(C(=O)/C=C/c2cccc(OC)c2)cc1`, for which the inhibition at 200 µg/mL turned out to be 86% in test [1], 0% in the test on Podosphaera fuliginea, 0% with Botrytis cinerea and 20% with Rhizoctonia solani.
On to `CO/C=C(/C(=O)OC)c1ccccc1COc1ccc(Cl)cc1C(=O)/C=C/c1ccc(C)cc1`, for which the inhibition at 200 µg/mL (in test [1]; in the test with Podosphaera fuliginea; in the test with Botrytis cinerea; in the test on Rhizoctonia solani) was 0% each time.
Regarding `CO/C=C(/C(=O)OC)c1ccccc1COc1cccc(C(=O)/C=C/c2ccc(OC)c(OC)c2)c1`, the inhibition at 200 µg/mL in test [1] stood at 72%; in the test on Podosphaera fuliginea, 0%; in the test on Botrytis cinerea, 0%; in the test with Rhizoctonia solani it was 0%.
`CO/C=C(/C(=O)OC)c1ccccc1COc1ccc(C(=O)/C=C/c2ccccc2Br)cc1`: the inhibition at 200 µg/mL worked out at 83% in test [1], 67% in the test on Podosphaera fuliginea, 0% in the test with Botrytis cinerea and 21% in the test on Rhizoctonia solani.
The matching figures for `CO/C=C(/C(=O)OC)c1ccccc1COc1cccc(C(=O)/C=C/c2cccc(F)c2)c1`: 0%, 0%, 10% and 36%.
For `CO/C=C(/C(=O)OC)c1ccccc1COc1ccccc1C(=O)/C=C/c1cccc(OC)c1` the same measures were 61%, 0%, 11% and 0%.
For `CCc1ccc(/C=C/C(=O)c2cccc(OCc3ccccc3/C(=C\OC)C(=O)OC)c2)cc1` the same measures were 100%, 78%, 0% and 0%.
As to `CO/C=C(/C(=O)OC)c1ccccc1COc1ccc(C(=O)/C=C/c2ccco2)cc1`, the inhibition at 200 µg/mL (in test [1]; in the test on Podosphaera fuliginea; with Botrytis cinerea; in the test on Rhizoctonia solani) was 0% each time.
Turning to `CO/C=C(/C(=O)OC)c1ccccc1COc1ccc(Cl)cc1C(=O)/C=C/c1ccccc1Cl`, the inhibition at 200 µg/mL (in test [1]; in the test with Podosphaera fuliginea; in the test on Botrytis cinerea; in the test on Rhizoctonia solani) was 0% in each case.
Consider `CO/C=C(/C(=O)OC)c1ccccc1COc1ccc(C(=O)/C=C/c2ccccc2Cl)cc1`, for which the inhibition at 200 µg/mL in test [1] amounted to 100%; in the test on Podosphaera fuliginea it was 0%; in the test on Botrytis cinerea, 0%; with Rhizoctonia solani it was 0%.
On to `CO/C=C(/C(=O)OC)c1ccccc1COc1ccccc1C(=O)/C=C/c1ccc(OC)cc1`, for which the inhibition at 200 µg/mL (in test [1]; in the test on Podosphaera fuliginea; in the test with Botrytis cinerea; in the test on Rhizoctonia solani) was 0% each time.
As for `CO/C=C(/C(=O)OC)c1ccccc1COc1cccc(C(=O)/C=C/c2ccc(Br)cc2)c1`, the inhibition at 200 µg/mL worked out at 94% in test [1], 45% in the test on Podosphaera fuliginea, 0% in the test on Botrytis cinerea and 0% with Rhizoctonia solani.
With `CO/C=C(/C(=O)OC)c1ccccc1COc1ccc(C(=O)/C=C/c2ccc(Cl)c(Cl)c2)cc1`, the inhibition at 200 µg/mL was 33% in test [1], 67% in the test on Podosphaera fuliginea, 0% in the test on Botrytis cinerea and 37% with Rhizoctonia solani.
For `CO/C=C(/C(=O)OC)c1ccccc1COc1ccc(C(=O)/C=C/c2ccc(Cl)cc2Cl)cc1` the same measures were 67%, 78%, 0% and 27%.
For `CO/C=C(/C(=O)OC)c1ccccc1COc1cccc(C(=O)/C=C/c2ccc(N(C)C)cc2)c1` the same measures were 0%, 0%, 0% and 32%.
With `CO/C=C(/C(=O)OC)c1ccccc1COc1cccc(C(=O)/C=C/c2c(F)cccc2Cl)c1`, the inhibition at 200 µg/mL in test [1] worked out at 97%; with Podosphaera fuliginea, 13%; with Botrytis cinerea, 0%; in the test with Rhizoctonia solani, 0%.
As for `CO/C=C(/C(=O)OC)c1ccccc1COc1ccc(C)cc1C(=O)/C=C/c1ccc(Cl)cc1`, the inhibition at 200 µg/mL was found to be 89% in test [1], 0% in the test with Podosphaera fuliginea, 0% in the test on Botrytis cinerea and 0% in the test with Rhizoctonia solani.
As to `CO/C=C(/C(=O)OC)c1ccccc1COc1ccc(C(=O)/C=C/c2ccc(F)cc2)cc1`, the inhibition at 200 µg/mL in test [1] worked out at 100%; in the test with Podosphaera fuliginea, 0%; in the test on Botrytis cinerea, 0%; with Rhizoctonia solani it was 23%.
On to `CO/C=C(/C(=O)OC)c1ccccc1COc1ccccc1C(=O)/C=C/c1ccc(C)c(C)c1`, for which the inhibition at 200 µg/mL (in test [1]; with Podosphaera fuliginea; in the test on Botrytis cinerea; in the test with Rhizoctonia solani) was 0% throughout.

By inhibition is commonly meant the change of the read-out against control, counted positive when it falls.
